Source: PubChem
Sampled rows, rich in hits. Any-hit rate of the full collection: about 1.7%.
LMPTP inh – LMPTP (human) inhibition. recombinant LMPTP-A, OMFP fluorogenic substrate, fluorescence intensity. inhibition, % at 20 µM. hit rate 0.22% among 360,000. AID 651560;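 active = compounds that cut the enzyme signal by at least half of the control window in the single-dose screen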
Target sequence (P24666 whole entry, looked up): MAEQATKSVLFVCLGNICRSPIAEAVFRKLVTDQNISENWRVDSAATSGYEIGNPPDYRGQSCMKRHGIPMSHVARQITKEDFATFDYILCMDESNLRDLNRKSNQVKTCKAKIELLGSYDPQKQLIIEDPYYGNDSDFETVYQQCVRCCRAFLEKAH
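Assay system: LMPTP-A, protein tyrosine phosphatase of low molecular weight / Medium: pH 6.0 Bis-Tris buffer with DTT and Triton X-100 / Schedule: 50 min enzyme reaction at room temperature, protected from light / Measured by: endpoint fluorescence intensity from OMFP dephosphorylation / Read-out basis: % inhibition relative to no-enzyme and uninhibited control wells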
DNMT1 block – DNMT1 (human) enzyme inhibition; P26358; DNMT1 molecular beacon, Hinp1I cleavage, fluorescence; inhibition (reported as % activation of signal), % at 10 µM; hit rate 0.83% among 360,000; AID 588458; in the data active = inhibition above about 50%
Scp-1 inhibitor – Scp-1 (human) phosphatase inhibition. Q9GZU7. Recombinant Scp1, phosphopeptide, malachite green phosphate absorbance. inhibition, % at 20 µM. hit rate 0.88% among 340,000;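 active = inhibition above about 50% at 20 µM, limit read from the data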
Target sequence (Q9GZU7 76-261 limits assumed): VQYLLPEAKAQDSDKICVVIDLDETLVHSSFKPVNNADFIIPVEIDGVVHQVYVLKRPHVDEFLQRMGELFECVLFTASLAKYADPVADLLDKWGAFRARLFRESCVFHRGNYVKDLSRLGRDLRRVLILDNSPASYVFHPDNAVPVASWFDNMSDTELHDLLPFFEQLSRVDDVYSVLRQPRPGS
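Assay system: SCP-1 catalytic fragment, aa 76-261 | Buffer or medium: Tris acetate buffer pH 5.5 with MgCl2 and Tween-20 | Compound: One concentration, 20 µM, with 1.0% DMSO | Also added: Phospho 17-mer peptide substrate | Signal: Absorbance at 630 nm | Incubation: 45 min enzyme reaction at room temperature | Measure: % inhibition of SCP-1 phosphate liberation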
SUMO1-SIM PPI – alters human SUMO1 binding to SIM partners. P63165. SUMO1 binding to a labelled peptide, TR-FRET, 1 h. inhibition, % at 20 µM. hit rate 0.33% among 360,000; in the data active = inhibition above about 37%
Target sequence (P63165 whole entry, looked up): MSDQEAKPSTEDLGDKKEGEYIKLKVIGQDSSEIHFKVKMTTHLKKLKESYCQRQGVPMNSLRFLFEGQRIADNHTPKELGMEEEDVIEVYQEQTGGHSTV
STEP block – STEP (human) phosphatase inhibition. P54829. recombinant STEP, OMFP fluorogenic substrate, fluorescence. inhibition, % at 20 µM. hit rate 0.25% among 360,000;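 active = inhibition at 20 µM, scaled per plate between control wells, above about 37%, limit read from the data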
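Also added – OMFP at 25 µM · Test system – STEP tyrosine phosphatase · Technique – FITC-channel fluorescence of OMFP product · Schedule – 20 min at room temperature, dark · Evaluation – control-normalized % inhibition with plate pattern correction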
Scp-1 conf – confirmation of human Scp-1 phosphatase inhibitors; shares compounds with Scp-1 inhibitor; recombinant SCP-1 catalytic domain, phosphate release, malachite green absorbance; inhibition, % at 20 µM; hit rate 61% among 2,500; AID 540281
Scp-1 MG ctr – interferes with malachite green readout, flagging false Scp-1 hits; apparent inhibition (interference), % at 20 µM; 2,500 tested, under 10 active; Colorimetric interference counterscreen, malachite green absorbance 630 nm; shares compounds with Scp-1 inhibitor; AID 540313;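 note: compounds added after enzyme reaction finished so only phosphate colour detection is probed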
Scp1 DSF – validation of human Scp-1 inhibitors by thermal shift binding. AID 540329. Recombinant SCP1, Sypro Orange thermal shift Tm. thermal shift relative to vanadate control, % at 40 µM. hit rate 25% among 1,500. shares compounds with Scp-1 inhibitor;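 active = substances whose mean melting-temperature shift, as a percentage of the reference inhibitor's shift, reaches about 5.3%, limit read from the data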
Each line names hits and unclear results; the compound was inactive in the other large screens (follow-up assays come after a bar, where shown).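 Rule for the calls, unless noted: active = inhibition of at least 30% at 20 µM; inactive = the rest.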

Cc1ccc(S(=O)(=O)N(C)C[C@@H]2OCCCC[C@@H](C)Oc3ccc(NS(=O)(=O)c4c(C)noc4C)cc3C(=O)N([C@H](C)CO)C[C@@H]2C)cc1	none (no result: Scp-1 inhibitor)
COC(=O)Cn1c(=O)c2c(n(Cc3ccccc3)c1=O)N/C(=C/c1ccc(Br)cc1)C2=O	Scp-1 inhibitor 107.2 | Scp-1 conf 56.5 | Scp-1 MG ctr inactive | Scp1 DSF 11.9
CC1O[C@@H](OC2C(COC3OC(CO)C(O)[C@H](O)C3O)OC(OC3CC[C@]4(C)C(CC[C@@]5(C)[C@@H]4CC=C4[C@@H]6CC(C)(C)CC[C@]6(CO)C(O)C[C@]45C)C3(C)C)C(O)C2O)C(O)C(O)C1O (stereo partly specified)	Scp-1 inhibitor 54.8 | Scp-1 conf inactive | Scp-1 MG ctr inactive
O=C(CCN1CCCCC1)c1ccccc1	none
Cc1nn(CC(=O)Nc2ccccc2)c(=O)c2ccccc12	Scp-1 inhibitor 70 | Scp-1 conf inactive | Scp-1 MG ctr inactive
Cc1cccc(NC(=O)C2CCCN2S(=O)(=O)c2ccc3c(c2)n(C)c(=O)c(=O)n3C)c1 (stereo unspecified)	none | Scp-1 conf inactive | Scp-1 MG ctr inactive
COc1ccc(OC)c(Cc2nnc(CCC(=O)NCc3nc4ccccc4s3)o2)c1	Scp-1 inhibitor 63 | Scp-1 conf inactive | Scp-1 MG ctr inactive
CCCCCn1c(N)c(-c2nc3ccccc3s2)c2c([N+](=O)[O-])nn(C)c(=O)c21	none
Cc1cc(NC(=O)CSCC(=O)N(c2cccc(Cl)c2)C(C(=O)NC2CCCCC2)c2ccc(O)c(O)c2)no1 (stereo unspecified)	Scp-1 inhibitor 50.3 | Scp-1 conf inactive | Scp-1 MG ctr inactive
O=c1c2cc(C(F)(F)F)ccc2sn1-c1ccccc1	none (no result: Scp-1 inhibitor)
N#CCC(=O)N1CC2(CC(c3cccc(NC(=O)COc4ccc(Cl)cc4)c3)=NO2)C[C@@H]1C(N)=O (stereo partly specified)	none
Cn1c(NNC(=O)CCC2CCCCC2)cc(=O)n(C)c1=O	none | Scp-1 conf inactive | Scp-1 MG ctr inactive
Cc1ccc(S(=O)(=O)N2C[C@H]3C(=O)C[C@@H](c4ccccc4)N(S(=O)(=O)c4ccc(Br)cc4)[C@H]3C[C@H]2c2ccccc2)cc1	none (no result: Scp-1 inhibitor)
O=c1c2cc(-c3ccccc3)sc2nc2n1N=C(c1ccccc1)CS2	Scp-1 inhibitor 108 | Scp-1 conf 59 | Scp-1 MG ctr inactive | Scp1 DSF inactive
O=C(O)c1cc(S(=O)(=O)N2CCN(S(=O)(=O)c3ccc4ccccc4c3)CC2)ccc1Br	Scp-1 inhibitor 59 | Scp-1 conf 63 | Scp-1 MG ctr inactive | Scp1 DSF 8.7
O=C(Nc1ccccc1C(=O)N1CCCCCC1)c1ccccc1	Scp-1 inhibitor 58.5 | Scp-1 conf inactive | Scp-1 MG ctr inactive
COc1ccc(COC(=O)CNC(=O)C2CCCCC2)cc1F	none
COc1ccc(C(CC(=O)N2CCCC2)c2c(OC)cc(OC)c3c(-c4ccccc4)cc(=O)oc23)cc1 (stereo unspecified)	DNMT1 block 94, Scp-1 inhibitor 67 | Scp-1 conf 59 | Scp-1 MG ctr inactive | Scp1 DSF inactive
CCn1c(SCC(=O)N/N=C/C(C)=C/c2ccco2)nnc1-c1ccccc1	Scp-1 inhibitor 88.0 | Scp-1 conf 50.4 | Scp-1 MG ctr inactive | Scp1 DSF inactive
CCCCC1=NN2CCS(=O)(=O)N=C2S1	none
O=C(CN1CCN(c2ccccc2O)CC1)Nc1cc(S(=O)(=O)N2CCCC2)ccc1Cl	none
C[N+]1(C)CC2([N+](=O)[O-])CC=C(Oc3ccccc3)C([N+](=O)[O-])(C2)C1 (stereo unspecified)	Scp-1 inhibitor 97 | Scp-1 conf 87 | Scp-1 MG ctr inactive | Scp1 DSF inactive
O=C(NCc1ccccc1)c1cc(C2COCCN2C(=O)c2cccs2)on1 (stereo unspecified)	none (no result: Scp-1 inhibitor)
CC(C)OC(=O)CC1C(=O)NCCN1C(=S)NC(=O)CCc1ccccc1 (stereo unspecified)	none | Scp-1 conf inactive | Scp-1 MG ctr inactive
CCOC(=O)C(=NCCCN(C)C)NNc1cc(C(F)(F)F)ccc1Cl	none
COC(=O)[C@@]12C[C@@H](CC(=O)N3CCSCC3)C(=O)N(Cc3ccc4c(c3)OCO4)C1=CCC(C)(C)C2	none (no result: DNMT1 block, Scp-1 inhibitor, STEP block)
O=C(CC1Oc2ccccc2NC1=O)NCCCN1CCCC1=O (stereo unspecified)	none | Scp-1 conf inactive | Scp-1 MG ctr inactive
CC(=O)Nc1ccc2c(O)cc(S(=O)(=O)O)cc2c1	Scp-1 inhibitor 59 | Scp-1 conf 46 | Scp-1 MG ctr inactive | Scp1 DSF inactive
Cn1nnc(-c2ccc(OCc3ccccc3F)cc2)n1	Scp-1 inhibitor 65 | Scp-1 conf inactive | Scp-1 MG ctr inactive
N#Cc1c(N)nc2c(c1N)CC(CO)O2 (stereo unspecified)	Scp-1 inhibitor 56 | Scp-1 conf inactive | Scp-1 MG ctr inactive
O=C(N/N=C/c1cn(-c2cccs2)nc1-c1ccccc1)c1ccccc1O	Scp-1 inhibitor 72 | Scp-1 conf inactive | Scp-1 MG ctr inactive
COc1ccc([C@H]2CC(=O)C=C(c3ccc(Cl)c(Cl)c3)C2)cc1	none
Cc1ccc(S(=O)(=O)N2CCCOC2CNC(=O)C(=O)NCc2cccs2)cc1 (stereo unspecified)	none
O=C(N/N=C/C=C/c1ccco1)c1cccnc1	none
COc1ccc(OCCC(=O)OCC(=O)NCc2ccco2)cc1	Scp-1 inhibitor 86.0 | Scp-1 conf 72.4 | Scp-1 MG ctr inactive | Scp1 DSF inactive
CCOc1ccc(/C=N/NC(=O)c2nnn(-c3nonc3N)c2COc2ccc(F)cc2)cc1	none
CCOC(=O)C1=C(O)/C(=C\c2cccs2)N=C1C	none
COC(=O)C1=C(COc2ccccc2)NC(=O)NC1c1ccc2ccccc2c1 (stereo unspecified)	Scp-1 inhibitor 50 (no result: LMPTP inh, DNMT1 block, SUMO1-SIM PPI, STEP block) | Scp-1 conf 31 | Scp-1 MG ctr inactive | Scp1 DSF inactive
CCOC(=O)/C(CCC[N+](C)(CC)CC)=N\O	Scp-1 inhibitor 98.7 | Scp-1 conf inactive | Scp-1 MG ctr inactive
CC(=O)Nc1ccc(NC(=O)CSc2ccc(-c3ccco3)nn2)cc1	Scp-1 inhibitor 51 | Scp-1 conf inactive | Scp-1 MG ctr inactive
CCc1cc(C(=O)N2CCCC(C(=O)c3ccc(Oc4ccccc4)cc3)C2)n(C)n1 (stereo unspecified)	none
Cc1cccc(CN(CC(=O)N/N=C/c2ccco2)S(=O)(=O)c2ccc(Cl)cc2)c1	Scp-1 inhibitor 58 | Scp-1 conf 48 | Scp-1 MG ctr inactive | Scp1 DSF inactive
